Test results published in article PMC5884014 (Neoplasia (New York, N.Y.), 2017).

Key:
[1] = tested on: FHC; assay: Cytotoxicity assay; format: cell-based, human; settings: 72 h
[2] = tested on: HCT116; assay: Cytotoxicity assay; format: cell-based, human
[3] = tested on: RKO; assay: Cytotoxicity assay; format: cell-based, human; settings: 72 h
[4] = tested on: LS174T; assay: Cytotoxicity assay; format: cell-based, human; settings: 72 h
[5] = tested on: LoVo; assay: Cytotoxicity assay; format: cell-based, human; settings: 72 h
[6] = tested on: Colo205; assay: Cytotoxicity assay; format: cell-based, human
[7] = tested on: DLD-1; assay: Cytotoxicity assay; format: cell-based, human
[8] = tested on: HT-29; assay: Cytotoxicity assay; format: cell-based, human
[9] = tested on: SW620; assay: Cytotoxicity assay; format: cell-based, human
[10] = tested on: RKO-E6; assay: Cytotoxicity assay; format: cell-based, human; settings: RKO-E6 (p53-KO), 72 h
[11] = tested on: H3347; assay: Cytotoxicity assay; format: cell-based, human; settings: H3347, 72 h
[12] = tested on: Caco-2; assay: Cytotoxicity assay; format: cell-based; settings: Homo sapiens, Caco-2, 72 h
[13] = Toxicology examination: serum biochemistry; format: in vivo; settings: ICR mice, 5-FU 50 mg/kg i.p., SL-1 30, oxaliplatin 7.5, cisplatin 7.5 mg/kg i.v.
[14] = tested on: CRC cell lines; assay: Cytotoxicity, panel of CRC cell lines; format: cell-based; settings: Homo sapiens, read-out: IC50 values in CRC cell lines
[15] = tested on: pGL4-WT and pGL4-MT luciferase reporters in RKO cells; assay: Luciferase reporter assay; format: cell-based, human; settings: SL-1 for 2 h
[16] = tested on: pEGFP-N1 plasmid DNA; assay: Alkaline agarose gel shift assay; format: biochemical; settings: 37°C, 2 h
[17] = tested on: RKO cells; assay: Comet and modified comet assays; format: cell-based, human; settings: 24 h, SL-1 0.75 μM, 5-FU […], alone or combined
Outline: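 RKO cells were exposed to the test compound and/or 5-FU for 24 h and then processed by comet assay. The read-out was tail moment, reported as means ± SD (n = 3) and compared by Student's t test. Synergy on tail moment was expressed as a combination index (CI).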

[18] = tested on: RKO cells; assay: Annexin V staining assay; format: cell-based, human
[19] = tested on: RKO xenografts; assay: Anticancer activity in xenograft mouse model; format: in vivo, nude mice
[20] = Toxicology examination: complete blood counts; format: in vivo; settings: ICR mice, 5-FU 50 mg/kg i.p., SL-1 30, oxaliplatin 7.5, cisplatin 7.5 mg/kg i.v.
[21] = Toxicology examination: histopathology of kidney and liver; format: in vivo; settings: ICR mice
[22] = tested on: breast carcinoma MX-1 xenografts; settings: cited from earlier work
[23] = FHC normal fetal colonic epithelial cells

N.N.[Cl][Pt][Cl] [Cisplatin, cisplatin]
IC50 [1, 23]: 21 ± 2.03 µM | IC50 ([2]; HCT116 (p53-WT), 72 h): 3.42 ± 0.36 µM | IC50 ([3]; RKO (p53-WT)): 26.3 ± 3.28 µM | IC50 ([4]; LS174T (p53-WT)): 8.48 ± 2.74 µM | IC50 ([5]; LoVo (p53-WT)): 6.38 ± 2.18 µM | IC50 ([6]; Colo205 (p53-WT), 72 h): 11.1 ± 1.27 µM | IC50 ([7]; DLD-1 (p53-MT), 72 h): 29.6 ± 6.42 µM | IC50 ([8]; HT-29 (p53-MT), 72 h): 5.99 ± 1.22 µM | IC50 ([9]; SW620 (p53-MT), 72 h): 0.91 ± 0.27 µM | IC50 [10]: 24.8 ± 7.71 µM | IC50 [11]: 12.2 ± 0.64 µM

CCc1c2c(nc3ccc(OC(=O)N4CCC(N5CCCCC5)CC4)cc13)-c1cc3c(c(=O)n1C2)COC(=O)[C@]3(O)CC [Irinotecan, irinotecan]
IC50 ([1]; Homo sapiens, FHC): > 100 µM | IC50 ([2]; Homo sapiens, HCT-116, 72 h): 1.38 ± 0.49 µM | IC50 ([3]; Homo sapiens, RKO): 2.63 ± 1.05 µM | IC50 ([4]; Homo sapiens, LS174T): 1.36 ± 0.33 µM | IC50 ([5]; Homo sapiens, LoVo): 9.69 ± 1.68 µM | IC50 ([6]; Homo sapiens, COLO 205, 72 h): 2.49 ± 0.48 µM | IC50 ([7]; Homo sapiens, DLD-1, 72 h): 1.72 ± 0.35 µM | IC50 ([8]; Homo sapiens, HT-29, 72 h): 4.19 ± 0.29 µM | IC50 ([9]; Homo sapiens, SW-620, 72 h): 0.32 ± 0.1 µM | IC50 [12]: 21.3 ± 7.34 µM | IC50 ([11]; Homo sapiens): 2.93 ± 0.68 µM

O=C1[O][Pt]2([NH][C@@H]3CCCC[C@H]3[NH]2)[O]C1=O [Oxaliplatin, oxaliplatin]
IC50 [1, 23]: 19.7 ± 2.21 µM | IC50 ([2]; HCT116 (p53-WT), 72 h): 1.78 ± 0.11 µM | IC50 ([3]; RKO (p53-WT)): 0.62 ± 0.02 µM | IC50 ([4]; LS174T (p53-WT)): > 50 µM | IC50 ([5]; LoVo (p53-WT)): 1.65 ± 0.21 µM | IC50 ([6]; Colo205 (p53-WT), 72 h): 2.26 ± 0.78 µM | IC50 ([7]; DLD-1 (p53-MT), 72 h): 1.62 ± 0.06 µM | IC50 ([8]; HT-29 (p53-MT), 72 h): 1.92 ± 0.81 µM | IC50 ([9]; SW620 (p53-MT), 72 h): 7.62 ± 3.12 µM | IC50 [10]: 10.3 ± 3.39 µM | IC50 [11]: 2.55 ± 0.73 µM | ALP ([13]; 2 days): 498.33 ± 63.91 U/l | ALT ([13]; 2 days): 28.00 ± 1.73 U/l | AST ([13]; 2 days): 76.67 ± 16.47 U/l | BUN ([13]; 2 days): 20.27 ± 3.32 mg/dL | CRE ([13]; 2 days): 0.27 ± 0.06 mg/dL | GLU ([13]; 2 days): 153.67 ± 88.22 mg/dL | ALP ([13]; 14 days): 245.5 ± 35.07 U/l | BUN ([13]; 14 days): 21.35 ± 5.07 mg/dL | CRE ([13]; 14 days): 0.13 ± 0.05 mg/dL | GLU ([13]; 14 days): 268.25 ± 61.43 mg/dL | GOT/AST ([13]; 14 days): 47.25 ± 7.13 U/l | GPT/ALT ([13]; 14 days): 29.50 ± 5.74 U/l

Cc1cc(NNC(=O)Nc2ccc(N(CCCl)CCCl)cc2)c2cc3c(cc2n1)OCO3 [SL-1, N-{4-[Bis(2-chloroethyl)amino]phenyl}-2-(6-methyl[1,3]-dioxolo[4,5-g]quinolin-8-yl)-hydrazinecarboxamide]
IC50 ([1]; Homo sapiens, FHC): 71.5 ± 8.36 µM | IC50 ([2]; Homo sapiens, HCT-116, 72 h): 0.34 ± 0.06 µM | IC50 ([3]; Homo sapiens, RKO): 0.2 ± 0.08 µM | IC50 ([4]; Homo sapiens, LS174T): 4.55 ± 1.01 µM | IC50 ([5]; Homo sapiens, LoVo): 0.61 ± 0.03 µM | IC50 ([6]; Homo sapiens, COLO 205, 72 h): 0.46 ± 0.1 µM | IC50 ([7]; Homo sapiens, DLD-1, 72 h): 0.36 ± 0.07 µM | IC50 ([8]; Homo sapiens, HT-29, 72 h): 0.53 ± 0.11 µM | IC50 ([9]; Homo sapiens, SW-620, 72 h): 0.14 ± 0.06 µM | IC50 [12]: 5.49 ± 3.07 µM | IC50 ([11]; Homo sapiens): 0.23 ± 0.03 µM | IC50 [14]: 0.14 to 5.49 µM | inhibition of luciferase reporter activity, pGL4-WT vs pGL4-MT [15]: inhibited the reporter activity of pGL4-WT more effectively than that of pGL4-MT | concentration that induced moderate levels of ICLs [16]: 0.05 µM | tail moment [17]: 5.4 ± 0.8 μm | mode of cell death [18]: primarily triggered apoptosis | tumor suppression ([19]; RKO xenograft (Figure 6A), SL-1 30 mg/kg Q2D×7 i.v., oxaliplatin 7.5 mg/kg, 5-FU 50 mg/kg): 61.8% | tumor growth suppression ([19]; RKO xenograft, nude mice, day 29, SL-1 30 mg/kg i.v. every other day 7 times): approximately 65% | BASO ([20]; 2 days): 0.00 ± 0.00 10^9/l | EO ([20]; 2 days): 0.09 ± 0.03 10^9/l | HCT ([20]; 2 days): 38.32 ± 3.18% | HGB ([20]; 2 days): 12.34 ± 1.35 g/dL | LYMPH ([20]; 2 days): 3.55 ± 0.98 10^9/l | MCH ([20]; 2 days): 15.88 ± 0.48 pg | MCHC ([20]; 2 days): 25.86 ± 1.72 g/dL | MCV ([20]; 2 days): 58.18 ± 3.66 fL | MONO ([20]; 2 days): 0.05 ± 0.03 10^9/l | NEUT ([20]; 2 days): 0.54 ± 0.20 10^9/l | PLT ([20]; 2 days): 1742.40 ± 273.56 10^9/l | RBC ([20]; 2 days): 7.80 ± 1.03 10^12/l | WBC ([20]; 2 days): 4.81 ± 1.00 10^9/l | BASO ([20]; 14 days): 0.01 ± 0.01 10^9/l | EO ([20]; 14 days): 0.13 ± 0.05 10^9/l | HCT ([20]; 14 days): 46.28 ± 2.32% | HGB ([20]; 14 days): 13.36 ± 0.74 g/dL | LYMPH ([20]; 14 days): 4.17 ± 1.28 10^9/l | MCH ([20]; 14 days): 15.58 ± 0.47 pg | MCHC ([20]; 14 days): 28.84 ± 0.57 g/dL | MCV ([20]; 14 days): 53.96 ± 1.92 fL | MONO ([20]; 14 days): 0.12 ± 0.15 10^9/l | NEUT ([20]; 14 days): 1.08 ± 0.36 10^9/l | PLT ([20]; 14 days): 838.80 ± 57.98 10^9/l | RBC ([20]; 14 days): 8.60 ± 0.68 10^12/l | WBC ([20]; 14 days): 5.50 ± 1.64 10^9/l | ALP ([13]; 2 days): 331.75 ± 27.94 U/l | ALT ([13]; 2 days): 24.50 ± 2.17 U/l | AST ([13]; 2 days): 49.00 ± 3.24 U/l | BUN ([13]; 2 days): 23.05 ± 2.22 mg/dL | CRE ([13]; 2 days): 0.20 ± 0.00 mg/dL | GLU ([13]; 2 days): 466.50 ± 146.80 mg/dL | ALP ([13]; 14 days): 231.00 ± 85.33 U/l | BUN ([13]; 14 days): 20.05 ± 2.37 mg/dL | CRE ([13]; 14 days): 0.17 ± 0.06 mg/dL | GLU ([13]; 14 days): 219.75 ± 35.85 mg/dL | GOT/AST ([13]; 14 days): 47.50 ± 1.29 U/l | GPT/ALT ([13]; 14 days): 22.00 ± 8.04 U/l | liver histopathology ([21]; 2-day test): liver damage was insignificant | kidney histopathology ([21]; 2 days after single dose): insignificant morphological injury in the kidney | histopathological examination, overall ([21]; SL-1 30 mg/kg i.v.): no obvious nephrotoxicity or hepatotoxicity | growth of breast carcinoma MX-1 xenografts [22]: complete tumor remission
